Data set [1] has as its system Human immunodeficiency virus 1. Put plainly: Antiviral activity against HIV-1 harboring RT K103N mutant infected in human MT4 cells assessed as protection against virus-induced cytopathogenicity after 5 days by MTT assay. The class given is functional, organism-based. The note with it: Human immunodeficiency virus 1, MT4, 120 h. Background: Protection from cytopathic effect is a common read-out in antiviral testing.

Data set [2] relates to Human immunodeficiency virus 1. Briefly: Antiviral activity against HIV-1 strain IIIB infected in human MT4 cells assessed as protection against virus-induced cytopathicity after 5 days by MTT assay. The class given is functional, organism-based. As to conditions: Human immunodeficiency virus 1, IIIB, MT4, 120 h.
Data set [3] has as its system Human immunodeficiency virus 1. Put plainly: Antiviral activity against HIV-1 harboring RT L100I mutant infected in human MT4 cells assessed as protection against virus-induced cytopathogenicity after 5 days by MTT assay. It counts as functional, organism-based. The note with it: Human immunodeficiency virus 1, MT4, 120 h.
The test system of data set [4] is Human immunodeficiency virus 1. Briefly: Antiviral activity against HIV-1 harboring RT F227L/V106A mutant infected in human MT4 cells assessed as protection against virus-induced cytopathogenicity after 5 days by MTT assay. The class given is functional, organism-based. The note with it: Human immunodeficiency virus 1, MT4, 120 h.
In data set [5] the test system is Human immunodeficiency virus 1. Put plainly: Antiviral activity against NNRTI-resistant HIV-1 RES056 harboring RT K103N/Y181C mutant infected in human MT4 cells assessed as protection against virus-induced cytopathogenicity after 5 days by MTT assay. The class given is functional, organism-based. As to conditions: Human immunodeficiency virus 1, RES056, MT4, 120 h.

Data set [6] concerns Human immunodeficiency virus 1. Briefly: Antiviral activity against HIV-1 harboring RT Y181C mutant infected in human MT4 cells assessed as protection against virus-induced cytopathogenicity after 5 days by MTT assay. As to conditions: Human immunodeficiency virus 1, MT4, 120 h. The class given is functional, organism-based.
Data set [7] deals with Human immunodeficiency virus 1. Put plainly: Antiviral activity against HIV-1 harboring RT E138K mutant infected in human MT4 cells assessed as protection against virus-induced cytopathogenicity after 5 days by MTT assay. The class given is functional, organism-based. As to conditions: Human immunodeficiency virus 1, MT4, 120 h.
The test system of data set [8] is Human immunodeficiency virus 1. Put plainly: Antiviral activity against HIV-1 harboring RT Y188L mutant infected in human MT4 cells assessed as protection against virus-induced cytopathogenicity after 5 days by MTT assay. It counts as functional, organism-based. As to conditions: Human immunodeficiency virus 1, MT4, 120 h.
Data set [9] relates to Human immunodeficiency virus 2. Put plainly: Antiviral activity against HIV-2 ROD infected in human MT4 cells assessed as protection against virus-induced cytopathogenicity after 5 days by MTT assay. The note with it: Human immunodeficiency virus 2, ROD, MT4, 120 h.
Data set [10] in a line: Acute toxicity in Kunming mouse assessed as body weight change at 2000 mg/kg, po single dose measured up to 2 weeks. As to conditions: in vivo, 336 h. The class given is organism-based. A digest of the protocol: (§1)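 Kunming mice, 20 total, randomly split into two groups: vehicle control (0 mg/kg) or single oral 2000 mg/kg dose on day 1. Animals observed for toxic symptoms and mortality over the following two weeks; body weight tracked and expressed as relative change.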

Data set [11] in a line: Tmax in Sprague-Dawley rat at 20 mg/kg, po. As to conditions: in vivo. It counts as ADME, organism-based. A digest of the protocol:
(§2)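 Sprague Dawley rats given a single 2 mg/kg intravenous or 20 mg/kg oral dose. Plasma concentration–time profiles followed. PK parameters reported as mean ± SD, n = 3.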

A short description of data set [12]: Tmax in Sprague-Dawley rat at 2 mg/kg, iv. It counts as ADME, organism-based. The note with it: in vivo. The method, boiled down: as §2
Data set [13] in a line: Acute toxicity in Kunming mouse assessed as toxic symptoms at 2000 mg/kg, po single dose measured up to 2 weeks. It counts as organism-based. As to conditions: in vivo, 336 h. A digest of the protocol: as §1
The nature of data set [14]: Acute toxicity in Kunming mouse assessed as mortality at 2000 mg/kg, po single dose measured up to 2 weeks. The class given is organism-based. As to conditions: in vivo, 336 h. A digest of the protocol: as §1

For eight compounds, EC50, Activity and Tmax results are on record in ChEMBL document CHEMBL4834412, “2,4,5-Trisubstituted Pyrimidines as Potent HIV-1 NNRTIs: Rational Design, Synthesis, Activity Evaluation, and Crystallographic Studies” (J Med Chem, 2021).

Take `Cc1cc(C#N)cc(C)c1Oc1nc(NC2CCN(Cc3ccc(S(C)(=O)=O)cc3)CC2)ncc1-c1ccco1`: the half-maximal effective concentration (EC50) in data set [1] is 5.92 nM; in data set [2], 4.52 nM; in [3], 20.4 nM; in [4], 110 nM; in data set [5], 233 nM; in [6] it was 26.4 nM. Besides, the 50% effective concentration (EC50) is 27.4 nM in [7], 28.8 nM in data set [8] and over 7.46 µM in [9].

`Cc1cc(C#N)cc(C)c1Oc1nc(NC2CCN(Cc3ccc(C(N)=O)cc3)CC2)ncc1-c1ccncc1`: the Activity entry in [10], in [13] and in data set [14] was “Non-Toxic” throughout. The Tmax in data set [11] came to 1 h; in [12], 19.8 min. Besides, the EC50 in data set [1] is 3.79 nM; in [2], 3.75 nM; in data set [3] it was 4.26 nM; in [4], 10.4 nM; in data set [5], 24.4 nM; in [6], 6.79 nM. For the same compound, the results for the EC50 in data set [7], in [8] and in [9] were 10.9 nM, 6.79 nM and over 36 µM, respectively.

Regarding `Cc1cc(C#N)cc(C)c1Oc1nc(NC2CCN(Cc3ccc(S(N)(=O)=O)cc3)CC2)ncc1-c1ccsc1`, the EC50 came out at 4.7 nM in [1]; 5.09 nM in data set [2]; 15.4 nM in data set [3]; 85.3 nM in data set [4]; 209 nM in data set [5]; 12.3 nM in [6]. The EC50 was 19.7 nM in data set [7], 30.3 nM in data set [8] and over 6.12 µM in data set [9].

`Cc1cc(C#N)cc(C)c1Oc1nc(NC2CCN(Cc3ccc(S(N)(=O)=O)cc3)CC2)ncc1-c1cccs1`: the concentration for a half-maximal effect (EC50) in data set [1] came to 5.39 nM; in data set [2], 4.57 nM; in data set [3] it was 5.92 nM; in [4] it was 30.2 nM; in data set [5], 103 nM; in data set [6] it was 10.7 nM. In addition, the concentration for a half-maximal effect (EC50) in data set [7] was 7.71 nM; in data set [8], 9.31 nM; in [9], at least 33.4 µM.

For `Cc1cc(C#N)cc(C)c1Oc1nc(NC2CCN(Cc3ccc(S(C)(=O)=O)cc3)CC2)ncc1-c1ccsc1`, the concentration giving a half-maximal response (EC50) in [1] was found to be 4.75 nM; in data set [2] it was 4.92 nM; in data set [3], 20.3 nM; in [4], 67.5 nM; in data set [5], 253 nM; in data set [6], 11.7 nM. For the same compound, the EC50 was found to be 10.6 nM in [7] and 27.2 nM in data set [8].

On to `Cc1cc(C#N)cc(C)c1Oc1nc(NC2CCN(Cc3ccc(C(N)=O)cc3)CC2)ncc1-c1ccoc1`, for which the concentration giving a half-maximal response (EC50) in data set [1] was 3.44 nM; in data set [2], 3.4 nM; in data set [3] it was 10.1 nM; in data set [4], 307 nM; in data set [5], 108 nM; in data set [6] it was 9.81 nM. Also, the EC50 in data set [7] is 11.2 nM; in data set [8], 21.1 nM; in data set [9], over 182 µM.

Regarding `Cc1cc(/C=C/C#N)cc(C)c1Oc1nc(NC2CCN(Cc3ccc(S(N)(=O)=O)cc3)CC2)ncc1-c1ccc(F)nc1`, the half-maximal effective concentration (EC50) in data set [1] came to 7.5 nM; in data set [2] it was 5.8 nM; in [3], 11.4 nM; in [4], 23.1 nM; in data set [5], 28.2 nM; in data set [6], 15.4 nM. The concentration for a half-maximal effect (EC50) in data set [7] turned out to be 49.1 nM; in data set [8] it was 36.7 nM.

On to `Cc1cc(C#N)cc(C)c1Oc1nc(NC2CCN(Cc3ccc(S(C)(=O)=O)cc3)CC2)ncc1-c1cccs1`, for which the concentration for a half-maximal effect (EC50) in [1] worked out at 5.71 nM; in data set [2] it was 4.01 nM; in data set [3], 8.93 nM; in [4], 38.4 nM; in [5] it was 134 nM; in data set [6], 11.6 nM. Further, the EC50 came to 6.27 nM in [7] and 15.4 nM in data set [8].

As usually defined, the EC50 is the concentration at which the effect is half-maximal. As a reminder, the Tmax is the time from dosing to the highest level.
